High-throughput results from PubChem BioAssay.
Rows were chosen to be rich in hits. Some 1.8% of all compounds tested hit in one or more screens of this group.
Furin inh = blocks human furin protease activity; P09958; purified furin, fluorogenic substrate cleavage; inhibition, % at 20 µM or 30 µM; 0.061% of 220,000 active; in the data active = inhibition above about 25%
Target sequence (P09958 108-714 limits assumed): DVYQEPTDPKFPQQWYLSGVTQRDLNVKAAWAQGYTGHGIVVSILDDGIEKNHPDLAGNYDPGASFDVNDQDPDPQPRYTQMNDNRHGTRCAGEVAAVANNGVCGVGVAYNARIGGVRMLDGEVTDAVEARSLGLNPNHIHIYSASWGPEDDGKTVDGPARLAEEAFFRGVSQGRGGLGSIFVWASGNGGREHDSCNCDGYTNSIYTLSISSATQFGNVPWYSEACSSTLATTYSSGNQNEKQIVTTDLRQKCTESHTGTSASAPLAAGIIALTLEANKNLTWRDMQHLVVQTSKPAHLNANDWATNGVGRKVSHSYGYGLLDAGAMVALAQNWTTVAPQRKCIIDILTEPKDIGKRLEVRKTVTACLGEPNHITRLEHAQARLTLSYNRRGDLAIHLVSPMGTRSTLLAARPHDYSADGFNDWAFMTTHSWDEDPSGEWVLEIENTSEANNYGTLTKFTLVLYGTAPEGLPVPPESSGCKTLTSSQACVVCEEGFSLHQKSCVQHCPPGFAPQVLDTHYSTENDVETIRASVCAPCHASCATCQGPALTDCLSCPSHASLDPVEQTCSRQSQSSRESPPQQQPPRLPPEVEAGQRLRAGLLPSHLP
TNF necrop inh = inhibitors of TNF-alpha induced necroptosis in Jurkat FADD-/- cells; 0.068% of 220,000 active; activation (protection from cell death), % at 10 µM; Jurkat FADD-/- TNF necroptosis rescue, ATP luminescence, 24 h; 0 = TNF only, 100 = no-TNF cells;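 active = activation, meaning protection from cell death, of at least 50% relative to plate controls; inactive = activation below 50%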;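 note: necroptosis triggered by 40 ng/mL TNF-alpha added together with compound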
Dynein cargo inh = dynein cargo transport inhibition; 3617.4 mouse cells, GR-EGFP nuclear translocation imaging; test concentration mostly 20 µM; stimulated with dexamethasone, 1 µM; active compounds read low; z-score, hits read low; 0.47% of 220,000 active; AID 1381;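 active = plate z-score of nuclear minus cytoplasmic receptor signal below a set negative limit, without overly bright fluorescence or cell loss, cut at about -3.5 in these data, passing the limit was not always enough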;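 note: z-score of nuclear minus cytoplasmic ring GR-EGFP intensity difference per well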
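Buffer or medium: tet-free, stripped-serum medium; Also added: dexamethasone, 1.0 µM final; Technique: high-content fluorescence imaging after fixation; Times: 48 h induction, 1 h compound, 30 min dex at 37 °C; Read-out: per-cell GR-EGFP intensity, nucleus versus surrounding cytoplasmic ring, well-averaged.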
HSV replic up = increases HSV replication in cells | HSV replication augmentation in cells, fold increase | maximum fold increase | 0.005% of 220,000 active; in the data active = maximum fold increase above about 1.5; inconclusive = no clear call, values can overlap the other calls; tested in PC3 cells
zVAD death inh = blocks zVAD induced death of L929 cells. 0.38% of 220,000 active. L929 zVAD necroptosis rescue, ATP luminescence, 24 h; with zVAD 60 µM. AID 1377. viability rescue, % at 10 µM;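 active = activation, scaled between plate controls, above about 75%, limit read from the data; inactive = activation under that limit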
Autophagy mod = modulators of autophagy | MEF GFP-LC3 puncta imaging; test concentration mostly 10 µM | AID 463193 | 0.98% of 190,000 active | calls only at 10 µM (by protocol);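 active = percentage of spot-positive cells more than 3 SD above its plate mean, without a fluorescence outlier flag or 80% toxicity; inconclusive = no clear call, values can overlap the other calls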
zVAD death conf = confirmed blocker of zVAD induced death in L929 cells | shares compounds with zVAD death inh | activation (protection from necroptosis), % at 10 µM | L929 zVAD-induced necroptosis rescue, ATP luminescence, 24 h | 16% of 760 active;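 active = mean protection from necroptosis of at least 50% over duplicate tests; inactive = mean protection below 50%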
Dynein confirm = dynein cargo transport inhibition, confirmation; shares compounds with Dynein cargo inh; 3617.4 GR-EGFP nuclear translocation imaging, dexamethasone-induced; calls only at 20 µM; 69% of 1,000 active; AID 463116;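 active = inhibition of receptor movement into the nucleus at or above a set limit in both runs, with normal cell brightness and cell count; inconclusive = limit reached in only one run, brightness and count normal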;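 note: dexamethasone at 1 µM final in well for 30 min; nuclear minus cytoplasmic GR-EGFP mean intensity difference in channel 2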
Each line names hits and unclear results; the compound was inactive in the other large screens (follow-up assays come after a bar, where shown); ! = repeats disagree.

Cc1cc(C)c(Cn2c(C(=O)O)c(C=O)c3ccccc32)c(C)c1	none
O=C1NC(=O)N(Cc2ccc(F)cc2)C(=O)/C1=C\c1ccc([N+](=O)[O-])s1	Dynein cargo inh -5, HSV replic up inconclusive (no result: Autophagy mod)
NC(N)=N/N=C/c1cn(-c2ccccc2)nc1-c1cccs1	Autophagy mod active
COc1ccc(CN2C(=O)NC(=O)/C(=C/c3ccc([N+](=O)[O-])s3)C2=O)cc1	Dynein cargo inh -4.3 (no result: Autophagy mod) | Dynein confirm active
CC[n+]1c(/C=C/C=C/c2ccc(N(C)C)cc2)sc2ccccc21	Dynein cargo inh -3.7 (no result: Autophagy mod) | Dynein confirm active
COc1ccccc1OP(=O)(Nc1cccnc1)Oc1ccccc1OC	Autophagy mod active (no result: HSV replic up)
CC(C)c1ccc(N2C(=O)NC(=O)/C(=C\C=C\c3ccco3)C2=O)cc1	Dynein cargo inh -3.9, HSV replic up inconclusive | Dynein confirm active
CC(C)N1C(=O)/C(=C/C=C/c2ccco2)C(=O)N(Cc2ccco2)C1=O	none
Nc1cc(Cl)c2nonc2c1[N+](=O)[O-]	Dynein cargo inh -4.2
O=C1NC(=O)N(Cc2ccc(F)cc2)C(=O)/C1=C\c1ccc(N2CCCC2)cc1	none (no result: Autophagy mod)
O=C(c1ccccc1)C1CCCN(Cc2nc(-c3cnccn3)no2)C1 (configuration not stated)	Autophagy mod active
Cc1ccc(CN2C3CCCC2CC(NC(=O)Nc2cccc(F)c2)C3)cc1 (configuration not stated)	Autophagy mod active
Cc1ccc(/C=C2\C(=O)NC(=S)N(c3ccccc3F)C2=O)s1	Dynein cargo inh -3.7
O=c1c2ccccc2nc(-c2cccs2)n1-c1ccccc1	none
O=C(/C=C/c1ccc2c(c1)OCO2)c1c(O)n(CCc2ccccc2)c(=O)[nH]c1=O	none (no result: Autophagy mod)
Cc1ccccc1-n1c(O)c(C=Nc2ccc3c(c2)OCO3)c(=O)[nH]c1=O	Furin inh 27, HSV replic up inconclusive
CCC(=NCCN1CCCCC1)c1c(O)n(C)c(=O)n(C)c1=O	Autophagy mod active
CCOc1ccc(-n2c(O)c(N=Nc3c(C)n(C)n(-c4ccccc4)c3=O)c(=O)[nH]c2=O)cc1	Furin inh 25 (no result: Autophagy mod)
COc1cccc(N2C(=O)NC(=O)/C(=C/c3ccc4c(c3)Cc3ccccc3-4)C2=O)c1	none
COC(=O)C1=C(c2cc3ccccc3o2)C[C@@H]2CC[C@H]1N2C(=O)NCCO	none (no result: Furin inh, TNF necrop inh, Dynein cargo inh, zVAD death inh, Autophagy mod)
C=C1C(=O)O[C@@H]2C[C@@H](C)[C@@H]3C=CC(=O)[C@@]3(C)[C@@H](O)[C@H]12	TNF necrop inh 53, Dynein cargo inh -3.6, zVAD death inh 94 (no result: Autophagy mod)
CCOP(=O)(OCC)C(O)c1cccc([N+](=O)[O-])c1 (configuration not stated)	none
C/C(=N\NC(=S)Nc1ccccc1)c1c(O)n(C)c(=O)n(C)c1=O	Autophagy mod active
CN1CCN(c2ccc(C(N)=O)cc2N)CC1	none (no result: HSV replic up)
Cc1c(N=Nc2c(O)[nH]c(=S)[nH]c2=O)c(=O)n(-c2ccccc2)n1C	none
Oc1c(Cl)c(Cl)c(Cl)c(Cl)c1Cl	none (no result: Furin inh, TNF necrop inh, Dynein cargo inh, zVAD death inh, Autophagy mod)
O=C(c1cccnc1)C1CCCN(Cc2nc(-c3cnccn3)no2)C1 (configuration not stated)	none (no result: Autophagy mod)
O=C(Nc1ccc(Cl)cc1)Nc1nccs1	zVAD death inh 86 | zVAD death conf inactive
CCOc1ccc(N2C(=O)NC(=O)/C(=C\c3cc(OC)c(OC)cc3[N+](=O)[O-])C2=O)cc1	none
Nc1nonc1-n1nnc(C(=O)N/N=C/c2ccc(OCc3ccc(F)cc3)cc2)c1COc1ccccc1	none (no result: Autophagy mod)
COc1ccc(N2C(=O)NC(=O)/C(=C\c3ccc([N+](=O)[O-])s3)C2=O)cc1	Dynein cargo inh -7.1, HSV replic up inconclusive | Dynein confirm active
CCCCc1nc2ccccc2c(=O)n1-c1ccccc1O	none
CC(C)c1ccc(N2C(=O)NC(=O)/C(=C\c3cnc(-c4ccccc4)nc3)C2=O)cc1	none
COc1cc(/C=C/[N+](=O)[O-])ccc1O	Dynein cargo inh -5.7 | Dynein confirm active
Cc1cc(=O)[nH]c(SCc2nc3ccccc3c(=O)n2-c2ccccc2C)n1	Autophagy mod active
COc1ccc(N2C(=O)NC(=O)/C(=C/c3ccc([N+](=O)[O-])s3)C2=O)cc1	Dynein cargo inh -5.3 (no result: Autophagy mod) | Dynein confirm active
O=c1[nH]c(=O)n(C2CCCCC2)c(O)c1/C=C/C=Nc1ccccc1	HSV replic up inconclusive (no result: Autophagy mod)
O=C(/C=C/c1ccccc1)c1c(O)n(CCc2ccccc2)c(=O)[nH]c1=O	zVAD death inh 83 | zVAD death conf inactive
CC(=O)OC[C@]12CCC(C)=C[C@H]1O[C@@H]1[C@H](O)[C@@H](OC(C)=O)[C@@]2(C)[C@]12CO2	zVAD death inh 95 (no result: Autophagy mod) | zVAD death conf 82
COc1cccc(OC)c1C1=NCC(=O)Nc2c1oc1ccc(Br)cc21	Autophagy mod active
COc1cccc(N2C(=O)NC(=O)/C(=C/c3ccc([N+](=O)[O-])s3)C2=O)c1	Dynein cargo inh -5.6 (no result: Autophagy mod) | Dynein confirm active
Cc1ncc(CN2CCCC(C(=O)c3ccc(C(C)(C)C)cc3)C2)s1 (configuration not stated)	none
CCN(CC)c1ccc(N=Cc2c(O)n(Cc3ccccc3)c(=O)[nH]c2=O)cc1	HSV replic up inconclusive, Autophagy mod active!
COC(=O)C1=C(c2cc3ccccc3s2)C[C@@H]2CC[C@H]1N2C(=O)NCCNC(C)=O	none (no result: Furin inh, TNF necrop inh, Dynein cargo inh, zVAD death inh, Autophagy mod)
CCN(CC)c1ccc(N=Cc2c(O)n(-c3ccccc3C)c(=O)[nH]c2=O)cc1	none
CC(=O)N1N=C2C3CCN(CC3)C2C1c1ccc(F)cc1 (configuration not stated)	none
CN(C)c1ccc(/C=C2/C(=N\O)C3CCN2CC3)cc1	none (no result: Autophagy mod)
COc1ccc(/C=C2/C(=O)NC(=S)N(C3CC3)C2=O)cc1CN1C(=O)c2ccccc2C1=O	Dynein cargo inh -3.6
c1ccc(-c2ccc(-c3n(-c4ccccn4)c4ccccc4[n+]3-c3ccccn3)cc2)cc1	Autophagy mod active
CN(C)c1ccc(/C=C/C=C/c2sc3ccccc3[n+]2C)cc1	none (no result: Autophagy mod)
CCN1C(=O)C(=C/C=C/c2ccco2)C(=O)N(CC)C1=S	Dynein cargo inh -4.5, HSV replic up inconclusive | Dynein confirm active
CC(C)(C)c1cc([N+](=O)[O-])cc(C(C)(C)C)c1O	none (no result: HSV replic up)
O=C1NC(=O)N(Cc2ccccc2)C(=O)/C1=C/C=C/c1ccco1	Dynein cargo inh -6 (no result: HSV replic up, Autophagy mod) | Dynein confirm active
CN(C(=O)Oc1ccc(C(C)(C)C)cc1)c1ccccc1	none
COc1ccc(C(=O)c2nc3ccccc3n2C(C)C)cc1	none
